# Laboratory results taken from ChEMBL document CHEMBL1133390, “Effects of stilbene constituents from rhubarb on nitric oxide production in lipopolysaccharide-activated macrophages” (Bioorg Med Chem Lett, 2000).
# Assays:
# Assay type in all cases: functional
# Mus musculus [1] = species: Mus musculus; assay: Compound was tested for inhibitory activity against nitric oxide production in LPS-activated mouse peritoneal macrophages (*,showed cytotoxicity at 100 uM)
# Mus musculus [2] = species: Mus musculus; assay: Compound (at 100 uM) was tested for inhibition against nitric oxide production in LPS-activated mouse peritoneal macrophages
# In short: (§1)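 Peritoneal exudate cells from male ddY mice, 5 × 10^5 cells/well, pre-cultured 1 h at 37 °C in RPMI 1640 with 5% FCS. Nonadherent cells washed off; adherent macrophages (>95%) given 10 µg/mL LPS plus test compound (DMSO, final 0.5%) for 20 h. Nitrite in medium measured by Griess reagent. Inhibition calculated relative to LPS-stimulated and unstimulated wells; IC50 determined graphically (N=4).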
# Mus musculus [3] = species: Mus musculus; assay: Inhibitory activity against nitric oxide production in LPS-activated mouse peritoneal macrophages; in short: as §1
# Mus musculus [4] = species: Mus musculus; assay: Compound was tested for inhibitory activity against nitric oxide production in LPS-activated mouse peritoneal macrophages (*,showed cytotoxicity at 30 uM)
# Mus musculus [5] = species: Mus musculus; assay: Compound (at 10 uM) was tested for inhibition against nitric oxide production in LPS-activated mouse peritoneal macrophages
# Mus musculus [6] = species: Mus musculus; assay: Compound (at 30 uM) was tested for inhibition against nitric oxide production in LPS-activated mouse peritoneal macrophages
IC50 (Mus musculus [3]) [µM],Compound,inhibition at 100 µM (Mus musculus [2]) [%],further results
–,COc1cc(O)cc(/C=C/c2ccc(OC)c(OC)c2)c1,–,IC50 (Mus musculus [1]): 19 µM
> 100,Cc1cc(O[C@@H]2O[C@H](CO)[C@@H](O)[C@H](O)[C@H]2O)c2c(c1)C(=O)c1cccc(O)c1C2=O [CHRYSOPHANEIN],20,–
> 100,COc1ccc(/C=C/c2cc(O)cc(O[C@@H]3O[C@H](CO)[C@@H](O)[C@H](O)[C@H]3O)c2)cc1O [RHAPONTIN],25,–
> 100,Cc1cc(O)c2c(c1)C(=O)c1cccc(O[C@@H]3O[C@H](CO)[C@@H](O)[C@H](O)[C@H]3O)c1C2=O [PULMATIN],31,–
11,COc1ccc(/C=C/c2cc(O)cc(O[C@@H]3O[C@H](COC(=O)c4cc(O)c(O)c(O)c4)[C@@H](O)[C@H](O)[C@H]3O)c2)cc1O,–,–
> 100,COc1cc(/C=C/c2cc(O)cc(O[C@@H]3O[C@H](CO)[C@@H](O)[C@H](O)[C@H]3O)c2)ccc1O,5,–
32,Oc1cc(O)cc(CCc2ccc(O)c(O)c2)c1,–,–
> 100,C(=C\c1ccccc1)/c1ccccc1,21,–
> 100,COc1ccc(/C=C/c2cc(O)cc(O[C@@H]3O[C@H](CO)[C@@H](O)[C@H](O)[C@H]3O)c2)cc1,13,–
> 100,O=C1c2cccc(O)c2C(=O)c2c(O[C@@H]3O[C@H](CO)[C@@H](O)[C@H](O)[C@H]3O)cc(CO)cc21,46,–
23,Oc1cc(O)cc(/C=C/c2ccc(O)c(O)c2)c1 [PICEATANNOL],–,–
> 100,OC[C@H]1O[C@@H](Oc2cc(CCc3cc(O)cc(O)c3)ccc2O)[C@H](O)[C@@H](O)[C@@H]1O,6,–
> 100,c1ccc(CCc2ccccc2)cc1,26,–
48,COc1ccc(/C=C/c2cc(O)cc(O)c2)cc1O,–,–
–,O=C1c2cccc(O)c2C(=O)c2c(O)cc(CO)cc21 [ALOE-EMODIN],–,IC50 (Mus musculus [4]): > 10 µM; inhibition at 10 µM (Mus musculus [5]): 38%
49,COc1ccc(CCc2cc(O)cc(O)c2)cc1O,–,–
–,COc1ccc(/C=C/c2cc(O)cc(O)c2)cc1 [RESVERATROL 4'-METHYL ETHER],–,IC50 (Mus musculus [1]): > 30 µM; inhibition at 30 µM (Mus musculus [6]): 13%
40,O=C(/C=C/c1ccc(O)c(O)c1)OCCc1ccccc1 [CAFFEIC ACID PHENETHYL ESTER],–,–
63,COc1cc(/C=C/c2cc(O)cc(O)c2)ccc1O,–,–
68,Oc1ccc(/C=C/c2cc(O)cc(O)c2)cc1 [RESVERATROL],–,–
> 100,Cc1cc(O)c2c(c1)C(=O)c1cccc(O)c1C2=O [CHRYSOPHANOL],2,–
27,COC[C@H]1O[C@@H](Oc2cc(/C=C/c3cc(OC)cc(OC)c3)ccc2OC)[C@H](OC)[C@@H](OC)[C@@H]1OC,–,–
> 100,Cc1cc(O)c2c(c1)C(=O)c1cccc(O[C@@H]3O[C@H](COC(=O)c4cc(O)c(O)c(O)c4)[C@@H](O)[C@H](O)[C@H]3O)c1C2=O,31,–
> 100,COc1ccc(CCc2cc(O)cc(O[C@@H]3O[C@H](CO)[C@@H](O)[C@H](O)[C@H]3O)c2)cc1O,8,–
> 100,OC[C@H]1O[C@@H](Oc2cc(/C=C/c3cc(O)cc(O)c3)ccc2O)[C@H](O)[C@@H](O)[C@@H]1O,10,–
5.8,COC[C@H]1O[C@@H](Oc2cc(/C=C/c3ccc(OC)c(OC)c3)cc(OC)c2)[C@H](OC)[C@@H](OC)[C@@H]1OC,–,–
69,COc1cc(O[C@@H]2O[C@H](CO)[C@@H](O)[C@H](O)[C@H]2O)c2c(O)c(C(C)=O)c(C)cc2c1,–,–
–,COc1cc(/C=C/c2ccc(OC)c(O)c2)cc(OC)c1,–,IC50 (Mus musculus [1]): 23 µM
13,COc1ccc(/C=C/c2cc(O)cc(O[C@@H]3O[C@H](CO)[C@@H](O)[C@H](O)[C@H]3OC(=O)c3cc(O)c(O)c(O)c3)c2)cc1O,–,–

Compound,IC50 (Mus musculus [3]) [µM],inhibition at 100 µM (Mus musculus [2]) [%],further results
O=C(O)c1cc(O)c(O)c(O)c1 [GALLIC ACID],63,–,–
Oc1ccc(CCc2cc(O)cc(O)c2)cc1 [DIHYDRORESVERATROL],76,–,–
COc1ccc(/C=C/c2cc(OC)cc(OC)c2)cc1 [TRISMETHOXYRESVERATROL],22,–,–
"COc1cc(/C=C/c2ccc(OC)c(OC)c2)cc(OC)c1 [(E)-3,4,3',5'-TETRAMETHOXYSTILBENE]",28,–,–
